Published values of several laboratories.
Target: Serine/threonine-protein kinase 26 (STK26, Homo sapiens, UniProt Q9P289)

| Compound | assay | setting | remaining binding [%] |
| --- | --- | --- | --- |
| CCC(=O)N[C@@H]1CC[C@H](C(=O)N(C)c2ccc(-c3nc4ccccc4o3)cc2)C1 | cell-free assay, competition with immobilised ligand | 1 µM | 77 |
| CN1CCN(c2ccc(Nc3nccc(-c4cccc([N+](=O)[O-])c4)n3)cc2C(F)(F)F)CC1 | binding | 10 µM | 33 |
| FC(F)(F)Oc1cccc(-c2cnc3ccc(-c4ccncc4)nn23)c1 | cell-free assay, competition with immobilised ligand | 5 µM | 59 |
| NS(=O)(=O)c1cc(NC(=O)C2(c3ccccc3Cl)CC2)ccc1Oc1cccc(Cl)c1 | cell-free assay, competition with immobilised ligand | 1 µM | 100 |
| CNC(=O)[C@@H]1CC[C@@H](n2c(-c3ccc4cnccc4c3)nc3ccc(C(=O)NCc4cccc(C(N)=O)c4)cc32)C1 | binding, competition with immobilised ligand | 1 µM | 100 |
| O=C(c1ccc(Nc2ncc(Cl)c(-c3ccc(Cl)s3)n2)cc1)N1CCC(N2CCCC2)CC1 | binding, competition with immobilised ligand | 1 µM | 30 |
| CN([C@@H]1CCc2c(CC(=O)O)c3cc(S(C)(=O)=O)ccc3n2C1)S(=O)(=O)c1ccc(F)cc1 | cell-free assay, competition with immobilised ligand | 1 µM | 77 |
| COc1ncc2cc3ccccc3nc2c1C#N | cell-free assay, competition with immobilised ligand | 5 µM | 100 |
| O=C(NCC1CCOCC1)c1n[nH]cc1NC(=O)c1c(F)cccc1F | binding, competition with immobilised ligand | 1 µM | 77 |
| O=C(Nc1cccnn1)N1CCC(=Cc2cccc(Oc3ccc(C(F)(F)F)cn3)c2)CC1 | cell-free assay, competition with immobilised ligand | 1 µM | 100 |
| O=C(c1ccc(Nc2nccc(-c3cc4ccccc4s3)n2)cc1)N1CCC(N2CCCC2)CC1 | binding, competition with immobilised ligand | 1 µM | 99 |
| COc1cnc(Nc2cccc(S(N)(=O)=O)c2)nc1N1CCN(c2ccccc2)CC1 | binding, competition with immobilised ligand | 1 µM | 78 |
| O=C(c1ccc(Nc2ncc(Cl)c(-c3cc4ccccc4s3)n2)cc1)N1CCC(N2CCCC2)CC1 | binding, competition with immobilised ligand | 1 µM | 66 |
| CCN1CCN(Cc2ccc(C(=O)Nc3ccc(C)c(Oc4ccc5c(c4)CC(=O)N5)c3)cc2C(F)(F)F)CC1 | binding, competition with immobilised ligand | 1 µM | 100 |
